Lipid droplet – hepatic lipid droplet formation modulation; AML12 mouse hepatocytes, oleate lipid droplets, BODIPY imaging; inhibition, % at 6.5 µM; actives 0.4% (n = 240,000); AID 1656;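 active means lipid droplet intensity inhibited by at least 50%, with more than 500 cells counted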
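System: AML12 hepatocytes (mouse). Probe or stimulus: oleic acid at 100 µM to induce lipid droplet formation. Times: overnight treatment with compound plus oleate. Detection: Image-based BODIPY and DAPI two-channel analysis. Evaluation: percent inhibition of filter-corrected integrated lipid droplet intensity per well.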
M18AAP inhibitor – PfM18AAP enzyme inhibition; recombinant PfM18AAP, H-Glu-NHMec fluorogenic cleavage; inhibition, % at 7.35 µM; actives 1.2% (n = 290,000); AID 1822;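 active means inhibition above the campaign mean inhibition over all tested compounds plus 3 SD, cut at about 28% in these data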
CendR NRP1 mod – modulators of CendR peptide binding to human neuropilin-1; O14786; FAM-RPARPAR peptide binding to NRP-1, fluorescence polarization; inhibition, % at 25 µM; actives 0.85% (n = 360,000);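 active means inhibition or corrected inhibition above about 18%, plus a signal ratio from 0.5 to 1.5, limit read from the data, passing the limit was not always enough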
Target sequence (O14786 whole entry, looked up): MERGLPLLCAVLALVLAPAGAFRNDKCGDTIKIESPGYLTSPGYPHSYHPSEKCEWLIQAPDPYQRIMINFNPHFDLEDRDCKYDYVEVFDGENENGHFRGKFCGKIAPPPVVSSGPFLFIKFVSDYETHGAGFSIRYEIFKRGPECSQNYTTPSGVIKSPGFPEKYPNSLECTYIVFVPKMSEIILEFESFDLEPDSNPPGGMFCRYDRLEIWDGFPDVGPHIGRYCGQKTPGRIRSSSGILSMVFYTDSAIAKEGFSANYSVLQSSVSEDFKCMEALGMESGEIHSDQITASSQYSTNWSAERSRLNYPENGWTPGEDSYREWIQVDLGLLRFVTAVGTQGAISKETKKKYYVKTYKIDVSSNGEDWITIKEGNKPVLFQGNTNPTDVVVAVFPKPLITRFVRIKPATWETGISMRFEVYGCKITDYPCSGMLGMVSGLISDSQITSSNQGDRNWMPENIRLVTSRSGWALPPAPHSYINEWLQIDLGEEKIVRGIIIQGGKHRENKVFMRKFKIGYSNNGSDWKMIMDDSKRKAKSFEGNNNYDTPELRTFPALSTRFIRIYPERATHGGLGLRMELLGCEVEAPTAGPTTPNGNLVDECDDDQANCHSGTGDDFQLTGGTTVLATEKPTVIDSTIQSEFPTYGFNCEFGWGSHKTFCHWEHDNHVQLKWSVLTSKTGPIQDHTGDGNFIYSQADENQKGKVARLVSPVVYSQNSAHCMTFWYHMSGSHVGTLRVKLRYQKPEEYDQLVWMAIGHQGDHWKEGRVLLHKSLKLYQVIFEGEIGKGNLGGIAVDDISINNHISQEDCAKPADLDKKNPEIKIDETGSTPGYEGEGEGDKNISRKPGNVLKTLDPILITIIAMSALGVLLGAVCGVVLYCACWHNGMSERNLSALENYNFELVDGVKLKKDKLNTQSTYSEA
Arrestin-AP2 inh – inhibitors of human beta-arrestin and AP2 interaction; actives 0.31% (n = 340,000); inhibition, % at 10 µM; FITC-arrestin peptide / GST-AP2 beads, flow cytometry; AP2 beta2 appendage carries R879A mutation;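 active means inhibition above a set limit, near 3 SD of compounds lacking own fluorescence, cut at about 54% in these data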
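Assay system: GST-AP2 R879A bound to glutathione beads, E. coli-expressed; Medium: PBS with 0.05% Tween 20 and 0.1% BSA; Also added: fluorescein-tagged arrestin peptide at 50 nM final; Timing: 12 min plus 1 h, RT; Measured by: flow cytometry, FL1 (488/535 nm); Evaluation: percent drop in bead-associated FITC signal.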
sPLA2-III inh – Blocks human group III sPLA2 activity. inhibition, % at 12.2 µM. actives 0.56% (n = 370,000). QFRET BODIPY PC-A2 liposome hydrolysis, fluorescence. AID 743126;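 active means inhibition above mean plus 3 SD of compounds lying within the high and low control bounds, cut at about 19% in these data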
m5-HT2A agonist – mouse HTR2A agonism via beta-arrestin recruitment. actives 0.66% (n = 360,000). CHO-K1 mHTR2A beta-arrestin complementation, luminescence; percent of 30 µM serotonin response. activation, % at 7.6 µM. AID 624169. P35363;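 active means activation above a run cutoff, the mean activation of all tested compounds plus 3 SD, cut at about 14% in these data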
OPRM1 ag – counter-screen for mouse HTR2A agonists: human mu opioid receptor agonists; activation, % at 9.3 µM; shares compounds with m5-HT2A agonist; actives 5.3% (n = 2,300); AID 624380; U2OS OPRM1 beta-arrestin PathHunter, luminescence; DMSO 0%, DAMGO 9.3 µM 100%;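 active means mean activation above the mean of DMSO-only wells plus 3 SD, cut at about 0.5% in these data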
HTR2A ag conf – mouse HTR2A agonism confirmed. shares compounds with m5-HT2A agonist. CHO-K1 PathHunter beta-arrestin recruitment, luminescence; DMSO 0%, 30 µM serotonin 100%. activation, % at 7.6 µM. actives 19% (n = 2,300). AID 624381;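 active means mean activation across triplicates above the hit threshold derived in the original primary screen, cut at about 15% in these data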
Of the large screens only hits and unclear results are named; the others gave an inactive call (follow-up assays come after a bar, where shown). A selection: hits, their analogues and other compounds. The true share with any hit is near 3.3%.

O=C(NC(=S)Nc1ccccn1)c1cccc([N+](=O)[O-])c1	m5-HT2A agonist 27.3 | OPRM1 ag inactive | HTR2A ag conf inactive
Cc1ccc(NC(=O)C2CCCN2C(=O)OCc2ccccc2)cc1F (configuration not stated)	m5-HT2A agonist 14.7 | OPRM1 ag inactive | HTR2A ag conf inactive
CC(C)[C@@H]1Cc2[nH][nH]c(=O)c2[C@H](C(C)C)O1	none (no result: Lipid droplet, M18AAP inhibitor, Arrestin-AP2 inh)
CCOC(=O)C1CCCN(C(=O)c2ccc(Cl)c(S(=O)(=O)N3CCc4ccccc43)c2)C1 (configuration not stated)	none (no result: Lipid droplet, M18AAP inhibitor)
S=C(NCc1ccccc1)Nc1cccc(Cl)c1	none
CCCc1nc2nc(C)c(NS(=O)(=O)c3ccc(CC(C)C)cc3)c(=O)n2[nH]1	m5-HT2A agonist 16.1 | OPRM1 ag inactive | HTR2A ag conf inactive
COc1ccc(C(=O)NNC(=O)CCC(=O)NNC(=O)c2ccc(OC)cc2)cc1	none
COc1ccc(C2Nc3ccccc3NC3=C2C(=O)CC(C)(C)C3)cc1OC (configuration not stated)	m5-HT2A agonist 17.2 | OPRM1 ag 0.7 | HTR2A ag conf inactive
Nc1c(C(=O)Nc2ccc3c(c2)OCCO3)nnn1Cc1ccccc1Cl	m5-HT2A agonist 18 (no result: Lipid droplet, M18AAP inhibitor) | OPRM1 ag inactive | HTR2A ag conf inactive
CCC(=O)c1ccc(OCC(O)CN2CCN(c3ccccn3)CC2)cc1 (configuration not stated)	m5-HT2A agonist 29.2 | OPRM1 ag inactive | HTR2A ag conf 100.0
Cc1cc(C)cc(N(CC(=O)NCc2ccco2)S(=O)(=O)c2ccccc2)c1	m5-HT2A agonist 15.2 | OPRM1 ag inactive | HTR2A ag conf inactive
CCS(=O)(=O)N1CCC(C(=O)O)CC1	none
CCN(CC)S(=O)(=O)c1ccc(C(=O)NC(=S)N2CCCCC2C)cc1 (configuration not stated)	none (no result: Lipid droplet, M18AAP inhibitor, Arrestin-AP2 inh)
CCOc1ccccc1-n1c(SCC(=O)Nc2ccccc2C(=O)O)nc2ccccc2c1=O	none
OC(COCc1ccccc1)CN1CCc2ccccc2C1 (configuration not stated)	none
CCCCN(C(=O)c1cccc(S(=O)(=O)N2CCN(C)CC2)c1)c1c(N)n(CCC)c(=O)[nH]c1=O	m5-HT2A agonist 16.2 (no result: Lipid droplet, M18AAP inhibitor) | OPRM1 ag inactive | HTR2A ag conf inactive
Cc1ccc(S(=O)(=O)CCC(=O)Nc2nc(C(C)(C)C)cs2)cc1	none
CC(=O)c1c(C)[nH]c(C(=O)OCC(=O)NC(C)c2ccccc2)c1C (configuration not stated)	none (no result: Lipid droplet, M18AAP inhibitor, Arrestin-AP2 inh)
COc1ccc(/C=C/C(=O)Nc2ccc(OC)cc2[N+](=O)[O-])cc1	none
Cc1c(C(=O)NCc2ccccn2)sc(=O)n1Cc1ccc(-c2ccccc2)cc1	m5-HT2A agonist 25 (no result: Lipid droplet, M18AAP inhibitor, Arrestin-AP2 inh) | OPRM1 ag inactive | HTR2A ag conf inactive
CN(CC(=O)Nc1ccccc1Br)C(=O)c1cc2c(s1)CCCCC2	m5-HT2A agonist 17 (no result: Lipid droplet, M18AAP inhibitor) | OPRM1 ag inactive | HTR2A ag conf inactive
Cc1ccc2c(c1)c1c(n2CC(O)CN2CCCCC2C)CCCC1 (configuration not stated)	none
O=C(COc1ccccc1)NC1CCSC1=O (configuration not stated)	m5-HT2A agonist 20.9 | OPRM1 ag inactive | HTR2A ag conf inactive
O=C(C1=C(O)C(=O)N(Cc2ccco2)C1c1cccc(O)c1)c1ccco1 (configuration not stated)	m5-HT2A agonist 16.8 | OPRM1 ag inactive | HTR2A ag conf inactive
CN1[C@@H]2CC[C@H]1CC(OC(=O)[C@H](CO)c1ccccc1)C2 (some centres not stated)	none

Compound activity deposited in PubChem by several laboratories.
